Test results reported in ChEMBL document CHEMBL1122828, “Resolution and absolute configuration of the potent dopamine agonist N,N-diethyl-N'-[(3 alpha, 4a alpha, 10a beta)-1,2,3,4,4a,5,10,10a- -octahydro-6-hydroxy-1-propyl-3-benzo[g]quinolinyl]sulfamide” (J Med Chem, 1985).

Assays:
Rattus norvegicus [1] = test: Compound was evaluated for the in vivo inhibition of basal prolactin for a time 4 hr after injection in male rats; assay type: functional
Summary of the method: (§1)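 Adult male SIV 50 rats were housed singly from the day before, with light from 4 a.m. to 6 p.m. They got a single sc injection and were decapitated 4 h later. Trunk blood was taken and serum pooled from 3 rats per group, with 1–3 groups per dose. Prolactin was measured by double-antibody RIA against NIH rat Prl RP-1. The dose giving a 50% fall in serum prolactin was estimated graphically.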

Dopamine receptor [2] = biological target: T1, Dopamine receptor (Bos taurus, UniProt Q95136+P20288); test: In vitro inhibitory activity was evaluated against,[3H]spiperone calf caudate (SPC) dopamine receptor; assay type: protein assay
Summary of the method: (§2)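 Radioligand displacement used brain homogenates. Four to six test concentrations were each incubated in triplicate. IC50 in nM came from weighted regression analysis.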

[3] = biological target: T2, Adrenergic receptor alpha-2 (Rattus norvegicus, UniProt P22086+P19328+P22909); test: In vitro inhibitory activity was evaluated against,[3H]clonidine (Clon) rat brain minus cerebellum Alpha-2 adrenergic receptor; assay type: tissue-based; summary of the method: as §2
T2 sequence (P22086 whole entry): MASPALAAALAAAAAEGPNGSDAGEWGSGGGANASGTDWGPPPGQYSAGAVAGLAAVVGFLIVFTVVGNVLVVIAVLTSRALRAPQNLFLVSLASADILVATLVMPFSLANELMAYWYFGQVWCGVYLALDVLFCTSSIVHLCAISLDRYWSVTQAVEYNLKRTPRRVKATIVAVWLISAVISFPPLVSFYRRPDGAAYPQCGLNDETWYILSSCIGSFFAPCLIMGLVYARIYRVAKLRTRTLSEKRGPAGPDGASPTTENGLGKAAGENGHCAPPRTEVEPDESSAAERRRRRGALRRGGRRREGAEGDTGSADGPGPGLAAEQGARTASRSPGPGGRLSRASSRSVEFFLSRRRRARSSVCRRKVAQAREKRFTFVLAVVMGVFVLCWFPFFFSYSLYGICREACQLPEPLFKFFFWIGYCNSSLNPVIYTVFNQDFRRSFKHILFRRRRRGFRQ
T2 sequence (P19328 whole entry): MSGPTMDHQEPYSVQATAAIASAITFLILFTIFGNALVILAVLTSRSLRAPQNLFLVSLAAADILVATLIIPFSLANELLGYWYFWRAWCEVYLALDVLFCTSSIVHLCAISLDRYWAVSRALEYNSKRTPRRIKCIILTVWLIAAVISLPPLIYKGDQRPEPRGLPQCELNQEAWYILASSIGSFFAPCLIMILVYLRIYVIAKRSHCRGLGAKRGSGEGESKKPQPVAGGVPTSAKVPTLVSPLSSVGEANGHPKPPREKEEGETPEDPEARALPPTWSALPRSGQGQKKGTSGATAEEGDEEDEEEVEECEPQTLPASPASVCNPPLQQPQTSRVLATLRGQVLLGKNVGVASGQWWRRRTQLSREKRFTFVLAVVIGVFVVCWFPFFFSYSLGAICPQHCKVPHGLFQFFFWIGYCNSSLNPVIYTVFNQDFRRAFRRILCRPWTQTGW
T2 sequence (P22909 whole entry): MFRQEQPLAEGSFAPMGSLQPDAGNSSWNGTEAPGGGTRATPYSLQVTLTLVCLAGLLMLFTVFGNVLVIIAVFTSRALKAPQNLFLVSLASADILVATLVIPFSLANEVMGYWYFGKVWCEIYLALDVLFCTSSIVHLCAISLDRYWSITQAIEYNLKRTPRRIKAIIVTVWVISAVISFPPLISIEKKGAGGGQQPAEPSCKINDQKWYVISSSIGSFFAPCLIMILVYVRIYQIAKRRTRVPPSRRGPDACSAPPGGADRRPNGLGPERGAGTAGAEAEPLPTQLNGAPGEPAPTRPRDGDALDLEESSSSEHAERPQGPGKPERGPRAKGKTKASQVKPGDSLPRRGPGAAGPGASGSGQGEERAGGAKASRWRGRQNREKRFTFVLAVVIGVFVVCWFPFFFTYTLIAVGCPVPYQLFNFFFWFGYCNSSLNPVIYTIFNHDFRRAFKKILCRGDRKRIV

[4] = biological target: T3, Adrenergic receptor alpha-1 (Rattus norvegicus, UniProt P15823+P23944+P43140); test: In vitro inhibitory activity was evaluated against,[3H]WB 4101 whole rat brain alpha 1-adrenoceptor; summary of the method: as §2
T3 sequence (P15823 whole entry): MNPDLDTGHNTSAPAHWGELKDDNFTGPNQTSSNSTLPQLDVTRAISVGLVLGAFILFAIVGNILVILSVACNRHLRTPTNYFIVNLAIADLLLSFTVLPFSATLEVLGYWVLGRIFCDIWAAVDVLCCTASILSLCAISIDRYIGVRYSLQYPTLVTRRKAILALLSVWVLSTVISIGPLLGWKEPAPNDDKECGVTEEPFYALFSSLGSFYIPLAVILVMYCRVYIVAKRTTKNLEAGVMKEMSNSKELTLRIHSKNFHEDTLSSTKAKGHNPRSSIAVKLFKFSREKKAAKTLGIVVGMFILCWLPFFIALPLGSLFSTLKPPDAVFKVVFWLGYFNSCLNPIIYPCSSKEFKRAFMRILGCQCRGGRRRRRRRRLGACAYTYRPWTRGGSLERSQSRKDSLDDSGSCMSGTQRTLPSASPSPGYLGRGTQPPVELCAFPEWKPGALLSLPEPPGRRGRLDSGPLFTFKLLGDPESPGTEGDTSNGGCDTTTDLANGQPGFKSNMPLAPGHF
T3 sequence (P23944 whole entry): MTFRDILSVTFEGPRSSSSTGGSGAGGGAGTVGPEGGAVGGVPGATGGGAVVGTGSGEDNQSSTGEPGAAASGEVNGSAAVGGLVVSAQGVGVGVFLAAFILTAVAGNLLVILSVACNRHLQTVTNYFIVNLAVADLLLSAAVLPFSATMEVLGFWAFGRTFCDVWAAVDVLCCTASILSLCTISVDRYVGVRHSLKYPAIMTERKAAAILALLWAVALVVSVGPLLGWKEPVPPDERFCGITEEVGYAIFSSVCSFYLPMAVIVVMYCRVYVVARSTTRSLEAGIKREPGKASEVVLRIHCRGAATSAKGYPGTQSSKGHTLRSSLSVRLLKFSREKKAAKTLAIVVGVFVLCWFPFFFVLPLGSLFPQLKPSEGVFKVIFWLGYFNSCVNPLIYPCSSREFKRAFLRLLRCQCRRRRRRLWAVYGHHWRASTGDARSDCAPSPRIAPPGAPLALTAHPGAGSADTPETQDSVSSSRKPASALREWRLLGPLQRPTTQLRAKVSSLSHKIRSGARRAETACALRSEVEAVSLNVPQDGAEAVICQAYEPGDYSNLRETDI
T3 sequence (P43140 whole entry): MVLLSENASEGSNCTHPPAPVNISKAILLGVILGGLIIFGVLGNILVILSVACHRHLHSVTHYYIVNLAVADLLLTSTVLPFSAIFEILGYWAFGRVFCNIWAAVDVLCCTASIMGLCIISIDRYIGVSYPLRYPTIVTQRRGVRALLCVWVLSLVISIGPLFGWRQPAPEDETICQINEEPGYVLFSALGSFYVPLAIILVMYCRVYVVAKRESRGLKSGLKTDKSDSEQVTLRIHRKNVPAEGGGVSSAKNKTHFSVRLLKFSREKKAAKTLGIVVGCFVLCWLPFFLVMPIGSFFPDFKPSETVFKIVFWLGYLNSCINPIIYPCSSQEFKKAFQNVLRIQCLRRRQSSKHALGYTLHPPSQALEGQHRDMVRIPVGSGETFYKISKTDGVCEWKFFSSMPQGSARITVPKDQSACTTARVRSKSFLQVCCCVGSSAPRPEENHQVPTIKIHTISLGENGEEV

Dopamine receptor [5] = biological target: T1, Dopamine receptor; test: In vitro inhibitory activity was evaluated against,[3H]dopamine (DA),calf caudate dopamine receptor; assay type: protein assay; summary of the method: as §2
Rattus norvegicus [6] = test: Compound was evaluated for the in vivo inhibition of basal prolactin secretion for a time 4 hr after injection in male rats; assay type: functional; settings: read-out: ID50 (the source's name); summary of the method: as §1
Dopamine receptor [7] = biological target: T1, Dopamine receptor; test: In vitro inhibitory activity was evaluated against [3H]spiperone calf caudate (SPC) dopamine receptor; assay type: protein assay; summary of the method: as §2
Dopamine receptor [8] = biological target: T1, Dopamine receptor; test: In vitro inhibitory activity was evaluated against [3H]dopamine (DA) calf caudate dopamine receptor; assay type: protein assay; summary of the method: as §2
[9] = biological target: Serotonin (5-HT) receptor; test: In vitro inhibitory activity was evaluated against,[3H]serotonin (5-HT) whole rat brain serotonin receptor
Rattus norvegicus [10] = test: Compound was evaluated for the in vivo inhibition of basal prolactin secretion for a time 60 min after injection in male rats; assay type: functional; settings: 1 h, read-out: ID50 (the source's name)
Rattus norvegicus [11] = test: Compound was evaluated for the in vivo inhibition of basal prolactin secretion for a time 30 min after injection in male rats; assay type: functional; settings: 0.5 h, read-out: ID50 (the source's name)
[12] = biological target: Serotonin (5-HT) receptor; test: In vitro inhibitory activity was evaluated against,[3H]spiperone rat frontal cortex (SPFC) serotonin receptor; assay type: tissue-based

| IC50 (Dopamine receptor [2]) [µM] | IC50 [3] [µM] | IC50 [4] [µM] | IC50 (Dopamine receptor [5]) [µM] | IC50 (Dopamine receptor [7]) [µM] | IC50 (Dopamine receptor [8]) [µM] | Compound | ID50 (Rattus norvegicus [1]) [mg/kg] | ED50 (Rattus norvegicus [6]) [mg/kg] | IC50 [9] [µM] | ED50 (Rattus norvegicus [10]) [mg/kg] | ED50 (Rattus norvegicus [11]) [mg/kg] | IC50 [12] [µM] | ED50 (Rattus norvegicus [1]; Rattus norvegicus, 4 h, read-out: ID50 (the source's name)) [mg/kg] |
| --- | --- | --- | --- | --- | --- | --- | --- | --- | --- | --- | --- | --- | --- |
|  | > 10 | > 10 |  | > 10 | > 100 | CCCN1CC(NS(=O)(=O)N(CC)CC)CC2Cc3c(O)cccc3CC21 (stereo in doubt; (+)1) [QUINAGOLIDE] |  | > 3 |  |  |  |  |  |
| 0.019 | 7.4 | 6 | 0.075 |  |  | CCCN1CC(NS(=O)(=O)N(CC)CC)CC2Cc3c(O)cccc3CC21 (stereo in doubt; -1) [QUINAGOLIDE] | 0.0018 |  |  |  |  |  |  |

Further lines, the molecule ahead of its results:

| Compound | IC50 (Dopamine receptor [2]) [µM] | IC50 [3] [µM] | IC50 [4] [µM] | IC50 (Dopamine receptor [5]) [µM] | IC50 (Dopamine receptor [7]) [µM] | IC50 (Dopamine receptor [8]) [µM] | ID50 (Rattus norvegicus [1]) [mg/kg] | ED50 (Rattus norvegicus [6]) [mg/kg] | IC50 [9] [µM] | ED50 (Rattus norvegicus [10]) [mg/kg] | ED50 (Rattus norvegicus [11]) [mg/kg] | IC50 [12] [µM] | ED50 (Rattus norvegicus [1]; Rattus norvegicus, 4 h, read-out: ID50 (the source's name)) [mg/kg] |
| --- | --- | --- | --- | --- | --- | --- | --- | --- | --- | --- | --- | --- | --- |
| CCCN1CC(NS(=O)(=O)N(CC)CC)CC2Cc3c(O)cccc3CC21 (racemic) [QUINAGOLIDE] | 0.048 | 5.6 | 7.8 | 0.19 |  |  | 0.005 |  |  |  |  |  |  |
| CN1CCc2cccc3c2[C@H]1Cc1ccc(O)c(O)c1-3 [APOMORPHINE] |  |  | 7.75 |  |  |  |  | > 10 | > 10 | 0.081 | 0.058 | 4.5 |  |
| CCN(CC)S(=O)(=O)N[C@H]1C[C@@H]2c3cccc4[nH]cc(c34)C[C@H]2N(C)C1 [ETISULERGINE] | 0.025 | 0.48 | 3.3 | 0.12 |  |  |  |  | > 5 |  |  | 0.026 | 0.0014 |
